Laboratory results: ChEMBL document CHEMBL4665843, “Automated Design of Macrocycles for Therapeutic Applications: From Small Molecules to Peptides and Proteins” (J Med Chem, 2020)

Experiments:
[1] = biological target: Glucagon-like peptide 1 receptor (Homo sapiens, UniProt P43220); assay: Agonist activity at human GLP-1 receptor expressed in HEK293 cells assessed as induction of cAMP accumulation incubated for 30 mins by HTRF assay; format: functional, cell-based
In short: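 HEK-293 cells stably expressing human receptor, grown in DMEM/10% FBS, frozen, thawed and washed in HBSS/20 mM HEPES/0.1% HSA; resuspended with 2 mM IBMX. 5000 cells/well incubated with peptide 30 min at room temperature; cAMP by HTRF kit, 1 h with reagents in lysis buffer, 665/620 nm fluorescence ratio.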

[2] = biological target: Glucagon receptor (Homo sapiens, UniProt P47871); assay: Agonist activity at human glucagon receptor expressed in HEK293 cells assessed as induction of cAMP accumulation incubated for 30 mins by HTRF assay; format: functional, cell-based
Sequence of Glucagon receptor (P47871 whole entry): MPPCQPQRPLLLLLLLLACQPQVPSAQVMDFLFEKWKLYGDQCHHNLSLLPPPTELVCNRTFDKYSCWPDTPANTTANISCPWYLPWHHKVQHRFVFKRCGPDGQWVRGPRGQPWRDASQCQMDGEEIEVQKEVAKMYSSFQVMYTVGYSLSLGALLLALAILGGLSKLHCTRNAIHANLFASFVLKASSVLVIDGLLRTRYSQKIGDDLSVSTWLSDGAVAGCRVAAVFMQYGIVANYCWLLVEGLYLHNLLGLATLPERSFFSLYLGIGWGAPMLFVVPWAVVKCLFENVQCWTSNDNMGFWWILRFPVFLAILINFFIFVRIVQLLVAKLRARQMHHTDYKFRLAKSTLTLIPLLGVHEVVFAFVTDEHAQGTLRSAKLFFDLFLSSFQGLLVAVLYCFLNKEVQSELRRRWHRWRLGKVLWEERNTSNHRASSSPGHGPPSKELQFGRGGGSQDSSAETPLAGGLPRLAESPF

[3] = biological target: T1, Carboxypeptidase B2 (Homo sapiens, UniProt Q96IY4); assay: Inhibition of TAFIalpha in human plasma incubated for 15 mins by chromogenic assay; format: cell-free
T1 sequence (Q96IY4 whole entry): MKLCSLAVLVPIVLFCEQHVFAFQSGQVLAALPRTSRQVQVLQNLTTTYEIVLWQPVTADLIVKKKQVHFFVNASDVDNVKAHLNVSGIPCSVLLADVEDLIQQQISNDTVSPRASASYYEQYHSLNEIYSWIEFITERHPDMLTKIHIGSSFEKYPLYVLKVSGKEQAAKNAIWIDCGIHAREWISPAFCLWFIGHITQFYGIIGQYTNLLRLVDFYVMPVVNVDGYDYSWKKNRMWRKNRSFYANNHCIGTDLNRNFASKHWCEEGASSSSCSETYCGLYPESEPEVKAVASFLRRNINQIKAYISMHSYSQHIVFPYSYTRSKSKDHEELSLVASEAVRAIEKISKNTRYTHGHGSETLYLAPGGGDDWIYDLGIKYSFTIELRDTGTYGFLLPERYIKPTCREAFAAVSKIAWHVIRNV
In short: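 Plasma TAFI activity kit: TAFIa (2.5 μg/mL) preincubated with compound (from 2.5 mM DMSO stock) in 20 mM HEPES, 150 mM NaCl, pH 7.4, 15 min at room temperature; reaction started with developer (1:2 prediluted) and followed at 420 nm for 15 min. IC50 from serial dilutions in duplicate; mean (SEM) of n = 2 within one experiment.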

Sequence of Glucagon-like peptide 1 receptor (P43220 whole entry): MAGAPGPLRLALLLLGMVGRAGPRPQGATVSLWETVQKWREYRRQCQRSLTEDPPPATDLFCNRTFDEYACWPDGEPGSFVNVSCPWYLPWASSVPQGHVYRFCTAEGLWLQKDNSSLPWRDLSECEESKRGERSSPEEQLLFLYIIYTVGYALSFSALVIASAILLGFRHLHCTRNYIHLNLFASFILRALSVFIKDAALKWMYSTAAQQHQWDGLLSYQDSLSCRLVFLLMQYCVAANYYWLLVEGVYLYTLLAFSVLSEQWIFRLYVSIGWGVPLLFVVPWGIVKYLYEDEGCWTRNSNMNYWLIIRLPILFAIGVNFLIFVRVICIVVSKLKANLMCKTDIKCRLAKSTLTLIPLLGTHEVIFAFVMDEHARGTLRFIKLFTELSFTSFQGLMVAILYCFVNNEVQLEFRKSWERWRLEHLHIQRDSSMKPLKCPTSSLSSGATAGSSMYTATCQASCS

Row | SMILES | IC50 [3] | EC50 [1] | EC50 [2]
1 | CC[C@H](C)[C@H](NC(=O)[C@H](Cc1ccccc1)NC(=O)[C@H](CC(=O)O)NC(=O)[C@H](CCC(N)=O)NC(=O)[C@H](C)NC(=O)[C@H](CCCNC(=N)N)NC(=O)[C@H](CCCNC(=N)N)NC(=O)[C@H](CO)NC(=O)[C@H](CC(=O)O)NC(=O)[C@H](CCSC)NC(=O)[C@H](CCC(N)=O)NC(=O)[C@H](CCCCN)NC(=O)[C@H](CO)NC(=O)[C@H](CC(C)C)NC(=O)[C@H](CC(=O)O)NC(=O)[C@H](CO)NC(=O)[C@@H](NC(=O)[C@H](Cc1ccccc1)NC(=O)[C@@H](NC(=O)CNC(=O)[C@H](CCC(N)=O)NC(=O)[C@H](CO)NC(=O)[C@@H](N)Cc1cnc[nH]1)[C@@H](C)O)[C@@H](C)O)C(=O)N[C@@H](CCC(=O)O)C(=O)N[C@@H](Cc1c[nH]c2ccccc12)C(=O)N[C@@H](CC(C)C)C(=O)N[C@@H](CCCCN)C(=O)N[C@@H](CC(N)=O)C(=O)NCC(=O)NCC(=O)N1CCC[C@H]1C(=O)N[C@@H](CO)C(=O)N[C@@H](CO)C(=O)NCC(=O)N[C@@H](C)C(=O)N1CCC[C@H]1C(=O)N1CCC[C@H]1C(=O)N1CCC[C@H]1C(=O)N[C@@H](CO)C(N)=O |  | 0.0183 nM | 0.0286 nM
2 | CC[C@H](C)[C@H](NC(=O)[C@H](Cc1ccccc1)NC(=O)[C@H](CC(=O)O)NC(=O)[C@H](CCC(N)=O)NC(=O)[C@H](C)NC(=O)[C@H](CCCNC(=N)N)NC(=O)[C@H](CCCNC(=N)N)NC(=O)[C@H](CO)NC(=O)[C@H](CC(=O)O)NC(=O)[C@]1(C)CCC/C=C\CCC[C@](C)(NC(=O)[C@H](CC(=O)O)NC(=O)[C@H](CO)NC(=O)[C@@H](NC(=O)[C@H](Cc2ccccc2)NC(=O)[C@@H](NC(=O)CNC(=O)[C@H](CCC(N)=O)NC(=O)[C@H](CO)NC(=O)[C@@H](N)Cc2cnc[nH]2)[C@@H](C)O)[C@@H](C)O)C(=O)N[C@@H](CO)C(=O)N[C@@H](CCCCN)C(=O)N[C@@H](CCC(N)=O)C(=O)N1)C(=O)N[C@@H](CCC(=O)O)C(=O)N[C@@H](Cc1c[nH]c2ccccc12)C(=O)N[C@@H](CC(C)C)C(=O)N[C@@H](CCCCN)C(=O)N[C@@H](CC(N)=O)C(=O)NCC(=O)NCC(=O)N1CCC[C@H]1C(=O)N[C@@H](CO)C(=O)N[C@@H](CO)C(=O)NCC(=O)N[C@@H](C)C(=O)N1CCC[C@H]1C(=O)N1CCC[C@H]1C(=O)N1CCC[C@H]1C(=O)N[C@@H](CO)C(N)=O |  | 0.0074 nM | 0.0023 nM

More lines, main results first:

Row | IC50 [3] | SMILES | EC50 [1] | EC50 [2]
3 | 52 nM | CC(C)[C@@H]1NC(=O)[C@H](NC(=O)N[C@@H](CCCCN)C(=O)O)Cc2ccc(cc2)NC(=O)c2coc1n2 |  | 
4 | 42 nM | CC(C)[C@@H]1NC(=O)[C@H](NC(=O)N[C@@H](CCCCN)C(=O)O)CCCCNC(=O)c2coc1n2 |  | 
5 | 10 nM | CC(C)[C@@H]1NC(=O)[C@H](NC(=O)N[C@@H](CCCCN)C(=O)O)CCCCNC(=O)c2csc1n2 |  | 
